The values that follow come from ChEMBL document CHEMBL4477180, “Synthesis and Structure-Activity Relationships of N-Dihydrocoptisine-8-ylidene Aromatic Amines and N-Dihydrocoptisine-8-ylidene Aliphatic Amides as Antiulcerative Colitis Agents Targeting XBP1” (J Nat Prod, 2016).

Structures are written as SMILES. The source made the active and inactive calls. The calls are words filed in the database; no cut-off is given here.

Data set [1] is described as follows: Cytotoxicity against rat IEC-6 cells assessed as survival at 10 uM by MTT assay. Type of data set: cell-based. Conditions: read-out: Survival. Background: Tetrazolium dyes change colour on reduction, which living cells bring about.
Another data set has as its target T1, X-box-binding protein 1 (Rattus norvegicus, UniProt Q9R1S4).
T1 sequence (Q9R1S4 whole entry): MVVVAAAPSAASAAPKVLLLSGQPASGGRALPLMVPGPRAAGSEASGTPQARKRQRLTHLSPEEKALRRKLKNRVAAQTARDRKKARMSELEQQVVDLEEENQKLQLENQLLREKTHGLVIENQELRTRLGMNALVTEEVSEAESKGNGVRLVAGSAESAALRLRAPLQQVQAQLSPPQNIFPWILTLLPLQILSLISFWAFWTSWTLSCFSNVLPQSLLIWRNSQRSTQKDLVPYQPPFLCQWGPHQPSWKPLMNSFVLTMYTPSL
In words: Activation of XBP1 in rat IEC-6 cells assessed as transcriptional activity measured after 48 hrs by dual luciferase reporter gene assay. Type of data set: cell-based. Summed up:
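Dose–effect version of the IEC-6 XBP1 dual luciferase reporter assay. Cells (5 × 10⁴/well) had 4 h plasmid transfection at 37 °C, 5% CO₂, then 48 h coincubation with compound; EC₅₀ was taken from the dose–effect relationship.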
A general note: In a reporter assay the amount or activity of a reporter protein is the signal.

The target in data set [2] is T2, X-box-binding protein 1 (Rattus norvegicus) (UniProt Q9R1S4).
T2 sequence (whole entry): T1 sequence (Q9R1S4 whole entry)
The experiment in a line: Activation of XBP1 in rat IEC-6 cells assessed as transcriptional activity at 10 uM measured after 48 hrs by dual luciferase reporter gene assay relative to con 2. The format is cell-based. A digest of the protocol: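 XBP1 transcriptional activity read by dual luciferase reporter in growth-phase IEC-6 cells (5 × 10⁴ cells/well). Cells had 4 h plasmid transfection at 37 °C, 5% CO₂, then were coincubated 48 h with compound at 10 μM. Con 1 served as background contrast and con 2 as the pGL3-basic vector control.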

Data set [3] has as its system Mus musculus. The experiment in a line: Antiulcerative activity in DSS-induced C57BL/6J mouse model of acute ulcerative colitis assessed as colon macroscopic damage index at 300 mg/kg, po measured over 7 days (reference value: 4.63 +/- 0.52). The format is functional.
Data set [4] relates to Mus musculus. The experiment in a line: Antiulcerative activity in DSS-induced C57BL/6J mouse model of acute ulcerative colitis assessed as partial disappearance of inflammatory edema at 300 mg/kg, po measured over 7 days by microscopic analysis.
The subject of data set [5] is Mus musculus. In words: Antiulcerative activity in DSS-induced C57BL/6J mouse model of acute ulcerative colitis assessed as inhibition of disease activity index at 300 mg/kg, po measured over 7 days relative to control. The following applies: 168 h. The format is functional. Summed up:
(§1)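 Disease activity index (DAI) was scored in DSS-induced acute UC C57bl/6j mice (n = 8/group) given oral compound at 200 mg/kg or SASP at 300 mg/kg over 7 days. Inhibition ratio (IR %) is reported relative to the DSS model group.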

The test system of data set [6] is Mus musculus. The experiment in a line: Antiulcerative activity in DSS-induced C57BL/6J mouse model of acute ulcerative colitis assessed as body weight loss at 300 mg/kg, po measured over 7 days (reference value: 18%). Type of data set: functional.
The test system of data set [7] is Mus musculus. The experiment in a line: Antiulcerative activity in DSS-induced C57BL/6J mouse model of acute ulcerative colitis assessed as colon contracture at 300 mg/kg, po measured over 7 days (reference value: 37 %). The format is functional. A digest of the protocol:
(§2)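 Acute DSS colitis in C57bl/6j mice (n = 8/group), oral dosing (200 mg/kg test, SASP 300 mg/kg), 7-day trial with normal and DSS model groups. Colon length was measured at the end of the trial, and contracture was given as percentage shortening versus normal controls.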

Data set [8] has as its system Mus musculus. The experiment in a line: Antiulcerative activity in DSS-induced C57BL/6J mouse model of acute ulcerative colitis assessed as colon macroscopic damage index at 200 mg/kg, po measured over 7 days (reference value: 4.63 +/- 0.52). The format is functional.
The test system of data set [9] is Mus musculus. In words: Antiulcerative activity in DSS-induced C57BL/6J mouse model of acute ulcerative colitis assessed as improvement in colon lesion at 200 mg/kg, po measured over 7 days by microscopic analysis. The format is functional, organism-based. Summed up: (§3)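 At the end of the 7-day DSS acute UC trial in C57bl/6j mice (oral 200 mg/kg; SASP 300 mg/kg; normal and model groups), colon tissue was examined microscopically after HE staining at ×200 for histopathological change.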

Data set [10] deals with Mus musculus. In words: Antiulcerative activity in DSS-induced C57BL/6J mouse model of acute ulcerative colitis assessed as colon contracture at 200 mg/kg, po measured over 7 days (reference value: 37 %). The format is functional. A digest of the protocol: as §2
Data set [11] deals with Mus musculus. The experiment in a line: Antiulcerative activity in DSS-induced C57BL/6J mouse model of acute ulcerative colitis assessed as inhibition of disease activity index at 200 mg/kg, po measured over 7 days relative to control. The format is functional. The following applies: 168 h. Summed up: as §1
For data set [12], the system named is Mus musculus. The experiment in a line: Antiulcerative activity in DSS-induced C57BL/6J mouse model of acute ulcerative colitis assessed as body weight loss at 200 mg/kg, po measured over 7 days (reference value: 18%). The format is functional.
For data set [13], the system named is Mus musculus. In words: Antiulcerative activity in DSS-induced C57BL/6J mouse model of acute ulcerative colitis assessed as regular arrangement of IEC cells at 200 mg/kg, po measured over 7 days by microscopic analysis. The format is functional, organism-based. A digest of the protocol:
as §3

As for `Clc1ccc(/N=c2/c3c4c(ccc3cc3n2CCc2cc5c(cc2-3)OCO5)OCO4)cc1`, the viability at 10 µM in data set [1] lay in the range of 79 to 103%. In addition, the EC50 at X-box-binding protein 1 (read-out: EC50) is 174 nM. For the same molecule, the fold change (FC) in data set [2] was above 1.07.

With `N=c1c2c3c(ccc2cc2n1CCc1cc4c(cc1-2)OCO4)OCO3`, the viability at 10 µM in [1] was in the range of 79 to 103%. Also, the concentration giving a half-maximal response (EC50) result on X-box-binding protein 1 is given as “Not Active”. Also, in [2], the Ratio lay in the range of 0.78 to 107.

With `COc1ccc(/N=c2/c3c4c(ccc3cc3n2CCc2cc5c(cc2-3)OCO5)OCO4)cc1`, the viability at 10 µM in [1] was in the range of 79 to 103%. On X-box-binding protein 1 (read-out: EC50), the EC50 is 184 nM. Also, the Ratio in data set [2] was 0.78 to 107.

`CCCC(=O)/N=c1\c2c3c(ccc2cc2n1CCc1cc4c(cc1-2)OCO4)OCO3`: the viability at 10 µM in [1] fell in the range of 79 to 103%. In addition, at X-box-binding protein 1 (read-out: EC50), the concentration for a half-maximal effect (EC50) was 119 nM. Further, the fold change (FC) in data set [2] is above 1.07.

In the case of `O=C(O)C1=C/C(=N\Nc2ccc(S(=O)(=O)Nc3ccccn3)cc2)C=CC1=O`, the Activity with Mus musculus [3] is recorded as 3.17; with Mus musculus [6] it was 9%; with Mus musculus [7], 24%. The outcome with Mus musculus [4] was Active. Further, in the data set with Mus musculus [5], the inhibition in vivo at 300 mg/kg is 18%.

For the molecule `CC(=O)/N=c1\c2c3c(ccc2cc2n1CCc1cc4c(cc1-2)OCO4)OCO3`, in [1], the viability at 10 µM fell in the range of 79 to 103%. At X-box-binding protein 1 (read-out: EC50), the EC50 was determined as 283 nM. Besides, in data set [2], the fold change (FC) was above 1.07.

Turning to `CCCCC(=O)/N=c1\c2c3c(ccc2cc2n1CCc1cc4c(cc1-2)OCO4)OCO3`, the results for the Activity in the data set on Mus musculus [8], in the data set with Mus musculus [10] and with Mus musculus [12] were 2.63, 15% and 10%, respectively. Further, in data set [1], the viability at 10 µM was 79 to 103%. Besides, at X-box-binding protein 1 (read-out: EC50), the concentration giving a half-maximal response (EC50) stood at 32.5 nM. In addition, the outcome with Mus musculus [9] was Active. Besides, the fold change (FC) in data set [2] is above 1.07. For the same molecule, the inhibition in vivo at 200 mg/kg in the data set on Mus musculus [11] worked out at 33%.

In the case of `CCCCCCC(=O)/N=c1\c2c3c(ccc2cc2n1CCc1cc4c(cc1-2)OCO4)OCO3`, the viability at 10 µM in data set [1] fell in the range of 79 to 103%. Moreover, on X-box-binding protein 1, the EC50 entry was “Not Active”. The Ratio in data set [2] was in the range of 0.78 to 107.

`CCCCCC(=O)/N=c1\c2c3c(ccc2cc2n1CCc1cc4c(cc1-2)OCO4)OCO3`: the viability at 10 µM in data set [1] was 79 to 103%. In addition, at X-box-binding protein 1 (read-out: EC50), the EC50 turned out to be 70.8 nM. Further, the fold change (FC) in data set [2] was above 1.07.

Turning to `Fc1ccc(/N=c2/c3c4c(ccc3cc3n2CCc2cc5c(cc2-3)OCO5)OCO4)cc1`, in data set [1], the viability at 10 µM was 79 to 103%. At X-box-binding protein 1 (read-out: EC50), the EC50 stood at 346 nM. Besides, the fold change (FC) in data set [2] was above 1.07.

Consider `CCCCCCCC(=O)/N=c1\c2c3c(ccc2cc2n1CCc1cc4c(cc1-2)OCO4)OCO3`, for which the viability at 10 µM in [1] was 79 to 103%. Also, the EC50 result on X-box-binding protein 1 is “Not Active”. For the same molecule, the Ratio in data set [2] is 0.78 to 107.

For the molecule `O=c1c2c3c(ccc2cc2n1CCc1cc4c(cc1-2)OCO4)OCO3`, the EC50 at X-box-binding protein 1 (read-out: EC50) is 79.8 nM. For the same molecule, in [2], the fold change (FC) was above 1.07.

Take `c1ccc(/N=c2/c3c4c(ccc3cc3n2CCc2cc5c(cc2-3)OCO5)OCO4)cc1`: in data set [1], the viability at 10 µM was 79 to 103%. In addition, the EC50 at X-box-binding protein 1 (read-out: EC50) is 113 nM. In data set [2], the fold change (FC) is above 1.07.

For `CCC(=O)/N=c1\c2c3c(ccc2cc2n1CCc1cc4c(cc1-2)OCO4)OCO3`, the viability at 10 µM in [1] was 79 to 103%. Further, the EC50 on X-box-binding protein 1 (read-out: EC50) turned out to be 289 nM. Besides, the fold change (FC) in data set [2] was above 1.07.

In the case of `[Cl-].c1c2c(cc3c1OCO3)-c1cc3ccc4c(c3c[n+]1CC2)OCO4` [COPTISINE CHLORIDE], the viability at 10 µM in [1] lay in the range of 79 to 103%. Besides, on X-box-binding protein 1, the concentration for a half-maximal effect (EC50) result is given as “Not Active”. The Ratio in data set [2] is 0.78 to 107.

In the case of `Brc1ccc(/N=c2/c3c4c(ccc3cc3n2CCc2cc5c(cc2-3)OCO5)OCO4)cc1`, the viability at 10 µM in data set [1] was in the range of 79 to 103%. Also, the EC50 at X-box-binding protein 1 (read-out: EC50) was 48.9 nM. Besides, in data set [2], the fold change (FC) is above 1.07.

For the molecule `Cc1ccc(/N=c2/c3c4c(ccc3cc3n2CCc2cc5c(cc2-3)OCO5)OCO4)cc1`, the results for the Activity in the data set on Mus musculus [8], in the data set with Mus musculus [10] and with Mus musculus [12] were 2.63, 9% and 11%, respectively. Besides, the viability at 10 µM in [1] fell in the range of 79 to 103%. Further, the result with Mus musculus [13] was Active. Also, the EC50 on X-box-binding protein 1 (read-out: EC50) was 13.2 nM. Besides, the fold change (FC) in data set [2] is above 1.07. Moreover, the inhibition in vivo at 200 mg/kg in the data set with Mus musculus [11] stood at 27%.

A word on the EC50: it is the concentration at which the effect is half-maximal. The term inhibition in vivo denotes the share of the control response that was lost under treatment.
